HUVEC prolif 384: blocks proliferation of human endothelial cells; HUVEC proliferation, CellTiter-Glo luminescence, 72 h; active compounds read low; viability, % at 10 µM (by protocol); 86,000 compounds, 1.1% hits; AID 648;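 active means viability at or below 30%; inactive means viability above 30%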;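 further: 100% = median luminescence of DMSO-only cell control wells on each plate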
Cav32 inh: inhibitors of human Cav3.2 T-type calcium channel. O95180. Cav3.2-expressing cells, Fluo-4 calcium fluorescence FDSS; active compounds read low. B-score at 10 µM. 100,000 compounds, 4% hits. AID 449739;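 active means single-dose well whose peak fluorescence ratio is a statistical outlier from its plate by either plate-standardised score or position-corrected B-score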
Target sequence (O95180 whole entry, looked up): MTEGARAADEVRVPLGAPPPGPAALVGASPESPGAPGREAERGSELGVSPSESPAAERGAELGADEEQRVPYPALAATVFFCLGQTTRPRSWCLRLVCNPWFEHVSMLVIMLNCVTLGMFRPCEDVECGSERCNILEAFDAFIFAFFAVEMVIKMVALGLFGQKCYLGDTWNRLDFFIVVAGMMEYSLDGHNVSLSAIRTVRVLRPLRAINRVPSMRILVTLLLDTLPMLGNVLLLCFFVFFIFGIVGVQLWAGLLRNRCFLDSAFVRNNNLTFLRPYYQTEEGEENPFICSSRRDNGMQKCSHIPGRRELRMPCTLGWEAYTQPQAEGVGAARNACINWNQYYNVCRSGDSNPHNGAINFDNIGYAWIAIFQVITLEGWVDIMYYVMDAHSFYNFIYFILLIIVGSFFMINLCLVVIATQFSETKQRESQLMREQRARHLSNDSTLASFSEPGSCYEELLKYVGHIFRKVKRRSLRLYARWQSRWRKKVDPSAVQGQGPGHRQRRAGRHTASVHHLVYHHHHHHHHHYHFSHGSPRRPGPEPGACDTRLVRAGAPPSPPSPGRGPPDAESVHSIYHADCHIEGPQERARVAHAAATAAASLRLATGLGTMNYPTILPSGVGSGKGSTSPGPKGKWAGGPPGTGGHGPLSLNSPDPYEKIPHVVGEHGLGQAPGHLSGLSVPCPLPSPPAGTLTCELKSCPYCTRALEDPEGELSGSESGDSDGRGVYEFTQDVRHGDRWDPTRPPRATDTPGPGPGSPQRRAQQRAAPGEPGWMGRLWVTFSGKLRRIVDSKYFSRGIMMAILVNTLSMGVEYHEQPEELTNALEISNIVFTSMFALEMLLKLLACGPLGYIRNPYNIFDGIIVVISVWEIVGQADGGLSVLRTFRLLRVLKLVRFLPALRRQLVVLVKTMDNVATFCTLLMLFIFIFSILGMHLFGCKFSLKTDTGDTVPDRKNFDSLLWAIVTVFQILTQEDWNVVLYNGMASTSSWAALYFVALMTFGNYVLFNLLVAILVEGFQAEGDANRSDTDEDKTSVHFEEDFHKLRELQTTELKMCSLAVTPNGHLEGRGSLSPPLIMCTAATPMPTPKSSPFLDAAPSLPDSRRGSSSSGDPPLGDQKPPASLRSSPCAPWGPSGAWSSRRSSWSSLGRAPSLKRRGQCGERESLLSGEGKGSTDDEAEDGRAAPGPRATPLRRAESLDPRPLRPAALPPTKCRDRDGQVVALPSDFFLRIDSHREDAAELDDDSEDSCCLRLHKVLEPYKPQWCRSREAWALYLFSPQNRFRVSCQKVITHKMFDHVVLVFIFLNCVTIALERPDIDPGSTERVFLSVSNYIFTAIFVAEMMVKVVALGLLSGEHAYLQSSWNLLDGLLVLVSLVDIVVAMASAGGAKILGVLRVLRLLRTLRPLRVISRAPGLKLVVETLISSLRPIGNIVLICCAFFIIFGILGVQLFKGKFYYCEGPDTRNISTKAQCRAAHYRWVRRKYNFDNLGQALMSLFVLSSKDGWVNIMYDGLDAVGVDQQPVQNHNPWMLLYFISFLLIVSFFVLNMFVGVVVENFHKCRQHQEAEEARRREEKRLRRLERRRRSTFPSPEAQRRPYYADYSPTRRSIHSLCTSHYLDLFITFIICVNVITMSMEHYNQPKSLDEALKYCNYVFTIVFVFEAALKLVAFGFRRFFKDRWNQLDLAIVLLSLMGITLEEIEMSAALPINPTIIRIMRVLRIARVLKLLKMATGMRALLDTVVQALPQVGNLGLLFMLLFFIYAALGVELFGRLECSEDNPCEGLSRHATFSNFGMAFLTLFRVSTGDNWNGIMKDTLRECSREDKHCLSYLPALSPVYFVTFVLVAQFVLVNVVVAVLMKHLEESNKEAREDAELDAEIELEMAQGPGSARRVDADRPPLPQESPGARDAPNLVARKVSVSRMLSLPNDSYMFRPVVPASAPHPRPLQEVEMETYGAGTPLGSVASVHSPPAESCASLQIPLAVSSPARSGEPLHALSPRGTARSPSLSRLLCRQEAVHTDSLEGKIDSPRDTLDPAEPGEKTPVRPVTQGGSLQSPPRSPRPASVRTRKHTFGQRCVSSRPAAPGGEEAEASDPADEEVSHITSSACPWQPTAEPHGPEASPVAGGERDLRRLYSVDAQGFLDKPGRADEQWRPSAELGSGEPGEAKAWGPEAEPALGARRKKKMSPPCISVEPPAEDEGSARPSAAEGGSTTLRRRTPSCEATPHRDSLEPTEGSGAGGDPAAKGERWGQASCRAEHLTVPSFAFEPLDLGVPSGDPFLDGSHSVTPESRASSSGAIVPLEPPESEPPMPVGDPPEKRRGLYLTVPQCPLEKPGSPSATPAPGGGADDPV
bCat KO growth: beta-catenin-lacking colon tumor cell growth suppression; 140,000 compounds, 1.5% hits; viability, % at 10 µM; HCT116 beta-catenin knockout viability, CellTiter-Glo, 60 h; active compounds read low;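 active means viability at or under a set limit, the compound median less 4 SD, cut at about 6% in these data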;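 further: 0% = Hyamine 1622 control at 20 µM and 100% = untreated cell control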
Fibroblast inh: blocks proliferation of human lung fibroblasts. LL 47 human lung fibroblast viability, ATP luminescence; active compounds read low. viability, % at 10 µM. 85,000 compounds, 1.1% hits;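 active means viability at or below 50% in the single dose screen; inactive means viability above 50%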;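 further: compound exposure lasted 72 h before the ATP readout; 100% = median luminescence of untreated cell-only wells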
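material = human LL 47 lung fibroblast cells | dosing = compounds added from tenfold dosing solution, 0.1% DMSO final | timing = overnight cell rest, 72 h compound treatment at 37 °C | measured by = CellTiter-Glo luminescence measuring cellular ATP | evaluation = % viability versus median cells-only luminescence | control set = cell-only wells, no compound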
H69AR growth 86K: blocks growth of human H69AR lung tumor cells | H69AR lung tumor viability, ATP luminescence, 72 h; active compounds read low | viability, % at 10 µM | 85,000 compounds, 6% hits;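 active means viability at or below 40%; inactive means viability above 40%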;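 further: multidrug resistant small cell line overexpressing MRP-1 efflux transporter; 100% = mean luminescence of untreated control wells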
HCT116 PTEN-null: suppresses growth of cells with PTEN deletion | HCT116 PTEN-null viability, CellTiter-Glo, 60 h; active compounds read low | viability, % at 10 µM | 140,000 compounds, 1.2% hits | AID 827;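 active means viability at or below a set limit, 4 SD under the median of all tested compounds, cut at about 3.7% in these data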;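 further: PTEN knockout HCT116 line with beta catenin targeted HCT116 as companion control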
Starred values were filed as active, the others as inactive; . = not tested or not shown. Sampled rows, rich in hits. Any-hit rate of the full collection: about 7.1%.

SMILES	HUVEC prolif 384	Cav32 inh	bCat KO growth	Fibroblast inh	H69AR growth 86K	HCT116 PTEN-null
Cc1ccc(S(=O)(=O)NCC(=O)N(CC(=O)NCc2ccco2)Cc2ccc3c(c2)OCO3)cc1	83.3	-5.15*	101.4	104.6	97.2	98.6
COC(=O)c1sc(S(=O)(=O)Nc2ccc(Br)cc2)c(C(=O)OC)c1C	.	.	86.6	.	.	95.4
CCOC(=O)C(C)(C)NS(=O)(=O)c1ccc(Cl)c([N+](=O)[O-])c1	.	.	59.7	.	.	77.4
CCn1cc([N+](=O)[O-])c(C(=O)Nc2nc(-c3ccc(C)cc3)c(C)s2)n1	.	.	6.4	.	.	3.3*
CCOc1ccc(C(=O)NC(=S)Nc2ccccc2N2CCOCC2)cc1Br	.	.	74.7	.	.	66.3
COc1cc(SC#N)ccc1N=Cc1c(C)[nH]n(-c2ccc(Cl)cc2)c1=O	.	-0.622	94.1	.	.	93.4
Cc1c(C(=O)NCC2CCCO2)cccc1[N+](=O)[O-] (stereo not drawn)	.	.	86.7	.	.	94.7
CCOc1cc(/C=N/NC(N)=O)cc(Br)c1OCC(=O)Nc1ccccc1C	.	-1.38	78.0	.	.	78.5
COC(=O)c1ccc(C(=O)Nc2ccc(N)cc2N)cc1	97.6	0.532	91.2	101.0	1.9*	96.1
CC(=O)Nc1nc(-c2ccccc2)nc(-c2ccccc2OC(C)=O)n1	44.9	-0.49	28.7	.	24.2*	15.9
COc1ccc(N2C(=O)CC2(/C=C/c2ccccc2OC)C(=O)NC2CCCC2)cc1 (stereo not drawn)	86.9	-5.39*	75.7	97.5	54.3	68.2
COc1ccc(OCC(=O)N2CCN(c3cccc(C(F)(F)F)c3)CC2)cc1	89.1	-6.94*	94.5	104.8	90.6	91.7
CC1Cc2cc(-c3csc(NC(=O)Cc4cccs4)n3)ccc2N1S(C)(=O)=O (stereo not drawn)	67.5	.	5.6*	79.2	74.7	6.5
O=C(Nc1ccccc1)N1CCc2ccccc21	82.7	0.609	70.8	96.8	85.0	82.7
COc1ccc(C(=O)CSc2nnc(CNc3ccc(C)cc3C)n2Cc2ccco2)cc1	102.8	.	47.3	94.0	76.8	56.6
Cc1nc2ccc(NC(=O)c3cccc(S(=O)(=O)N4CC(C)OC(C)C4)c3)cc2s1 (stereo not drawn)	92.7	-0.202	95.5	93.5	41.6	91.7
CCC(C)NCC(=O)Nc1ccc(-c2nc3cc(NC(=O)CNC(C)CC)ccc3o2)cc1 (stereo not drawn)	25.4*	0.0862	0.6*	2.9*	60.2	0.8*
CCc1ccc2c(c1)C1(NN=C(c3cccc4ccccc34)S1)C(=O)N2 (stereo not drawn)	35.0	-2.25	10.2	34.5*	18.9*	10.7
C#Cc1ccc([C@H]2C=C(C(=O)NCc3ccccc3)O[C@@H](OCc3ccc(CO)cc3)C2)cc1	.	-0.0548	.	.	.	.
COc1ccc(N2CCN(C(c3cccs3)c3nnnn3C3CCCC3)CC2)cc1 (stereo not drawn)	105.2	-3.1	73.4	100.9	60.1	75.5
CCCCCCN1C=CC(=C/C=C(\C#N)C(=O)OCC)C=C1	106.0	-3.34*	93.5	94.3	66.9	84.2
CCOC(=O)c1c(NC(=O)CSc2nnnn2-c2ccc(OC)cc2)sc(C)c1C	75.5	0.886	79.4	96.3	30.1*	88.2
Cc1[nH]n(-c2c(Cl)cc(Cl)cc2Cl)c(=O)c1C=Nc1ccc(S(=O)(=O)N2CCOCC2)cc1	.	.	107.4	.	.	105.8
COc1cc([N+](=O)[O-])ccc1N/C=C/C(=O)c1cccs1	28.7*	-0.817	75.2	79.3	41.6	72.7
COCCn1c(C)cc(C2=NNC(=Nc3ccccc3F)SC2)c1C	86.4	-4.44*	84.3	95.8	99.8	79.3
SMILES	HUVEC prolif 384	Cav32 inh	bCat KO growth	Fibroblast inh	H69AR growth 86K	HCT116 PTEN-null
Cc1cccc2nc(CSc3nnnn3-c3ccccc3)cn12	105.0	0.421	99.2	97.6	96.2	115.8
Cc1cc(C)c(C(=O)COC(=O)[C@H](C)Nc2ccc(C(F)(F)F)cc2[N+](=O)[O-])c(C)c1	.	-4.37*	105.0	.	.	86.0
Nc1c(-c2ccccc2)c(CSc2nc3ccccc3[nH]2)nn1-c1ccc(C(=O)O)cc1	.	.	91.2	.	.	96.4
C=CCSc1nc2sc(C)c(C)c2c(=O)n1N	.	.	99.6	.	.	92.8
O=C1c2cccc3cccc(c23)C(=O)N1c1nccs1	107.6	-1.44	92.9	106.8	97.4	113.3
CCOC(=O)Cc1csc(NC(=O)COc2ccc(N(C)S(=O)(=O)c3cccs3)cc2)n1	87.3	-4.67*	78.0	94.7	93.4	68.5
Cc1nn(Cc2cccc(F)c2)c(C)c1NC(=O)c1ccc(COc2ccccc2Cl)cc1	.	-4.56*	65.6	.	.	41.0
C=CCn1c(O)c(C2=c3ccccc3=NC2=O)s/c1=N/c1nccs1	65.8	.	27.7	41.7*	23.2*	26.9
Cn1c(-c2ccc(C=O)s2)nc2c3ccccc3c3ccccc3c21	60.1	-5.53*	25.0	88.8	17.7*	7.0
Cc1nc2cc(N3CCCCC3)c(NC(=O)c3ccncc3)cc2c(=O)n1Cc1ccccc1	.	1.94	4.4*	.	.	4.2
CCOc1cc(C)c(Cl)cc1S(=O)(=O)n1cnc2ccccc21	76.5	-5.67*	98.4	97.1	38.5*	87.7
COc1ccc(S(=O)(=O)CCC(=O)O)cc1	105.2	0.546	98.9	103.3	101.9	109.5
Cc1c(C(=O)O)cccc1-c1ccc(/C=N/Nc2ccc(Br)cc2)o1	.	.	87.7	.	.	89.3
CC1Cc2ccccc2N1S(=O)(=O)c1cccs1 (stereo not drawn)	93.9	-1.28	12.0	92.6	63.0	22.3
CC1(c2nnc(Cc3ccccc3)o2)CC(c2cccc(Cl)c2)=NO1 (stereo not drawn)	.	-1.88	.	.	.	.
CC(=Nc1cccc(C)c1)c1sc2ccccc2c1O	86.5	-0.713	83.6	109.4	43.7	87.4
CCOC(=O)C1=C(C)NC(=O)NC1C(C)C (stereo not drawn)	.	1.47	.	.	.	.
Cc1cc(C)n(-c2nc(NCCO)c3c4c(sc3n2)CCCC4)n1	78.4	-0.612	14.7	84.5	11.0*	25.2
OC(CN1CCN(Cc2ccc3c(c2)OCO3)CC1)c1c[nH]c2ccccc12 (stereo not drawn)	100.0	-1.95	11.1	67.8	46.7	16.3
CCC(=O)Nc1cccc(-c2cnc3ccccc3n2)c1	107.0	0.651	106.5	102.5	76.6	103.5
CCN1C(=O)/C(=C2/Sc3ccc(OC)cc3N2C)SC1=Nc1ccc(C(C)=O)cc1	102.4	.	.	101.8	88.8	.
CCC1(C)Cc2c(sc3c2c(=O)n(C)c2nnc(SCc4ccccc4)n32)CO1 (stereo not drawn)	69.8	1.51	72.4	100.3	15.3*	71.0
COc1ccc2c(c1)[nH]c(=O)c1sc3ccccc3c12	.	0.588	5.1*	.	.	9.3
Oc1c(C(Nc2ccccn2)c2cccnc2)cc(Cl)c2cccnc12 (stereo not drawn)	.	.	3.6*	.	.	3.9
Cc1ccc(Cn2ncc(Cl)c(Cl)c2=O)cc1	.	.	2.7*	.	.	1.7*

Source: PubChem BioAssay (several laboratories)
